In the library only some 1.6% were active in any assay of this set; here they are far more common.
SR-BI DiI inh = inhibitors of SR-BI mediated HDL lipid uptake, primary screen, ldlA[mSR-BI] cells, fluorescence, single point | ldlA[mSR-BI] CHO cells, DiI-HDL uptake fluorescence, 3 h | 0.96% of 320,000 active | inhibition, % at 12.5 µM | Scavenger receptor class B member 1 (Mus musculus), Q61009;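 active = mean replicate inhibition of at least 70% and a set share of replicates each scoring 70 or more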
Target sequence (Q61009 whole entry, looked up): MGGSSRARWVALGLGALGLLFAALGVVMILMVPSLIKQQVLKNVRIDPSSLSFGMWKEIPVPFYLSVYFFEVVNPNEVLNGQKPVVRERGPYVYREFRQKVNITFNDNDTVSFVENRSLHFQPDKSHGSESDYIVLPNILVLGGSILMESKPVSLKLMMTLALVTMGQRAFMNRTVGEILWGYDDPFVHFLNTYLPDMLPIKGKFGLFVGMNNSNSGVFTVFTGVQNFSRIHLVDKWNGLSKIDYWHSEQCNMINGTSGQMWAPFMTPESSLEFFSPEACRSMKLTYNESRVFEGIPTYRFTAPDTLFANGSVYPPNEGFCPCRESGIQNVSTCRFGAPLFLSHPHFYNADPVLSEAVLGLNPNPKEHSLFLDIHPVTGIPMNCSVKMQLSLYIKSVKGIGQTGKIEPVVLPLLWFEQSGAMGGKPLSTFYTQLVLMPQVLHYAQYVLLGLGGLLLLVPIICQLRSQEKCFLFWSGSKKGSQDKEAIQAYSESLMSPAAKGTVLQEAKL
TLR4-MyD88 BLA = inhibitors of TLR4-MyD88 association in cells, primary screen, cell-based, HeLa CL3-4, BLA complementation, FRET ratio; Toll-like receptor 4 (Homo sapiens) + Myeloid differentiation primary response protein …; HeLa CL3-4 TLR4/MyD88 BLA complementation; 0.18% of 200,000 active; AID 861, 2007; inhibition, % at 8.4 µM; in the data active = inhibition above about 25%
SR-BI DiI-HDL act = activators of SR-BI mediated DiI-HDL uptake, primary screen, ldlA[mSR-BI] CHO cells, DiI fluorescence. 3 h; 100 = double the neutral-control signal. activation, % at 12.5 µM. 0.096% of 320,000 active;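 active = mean replicate activation of at least 60% and every replicate at or above 60%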
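Test system: SR-BI-overexpressing, LDLR-lacking CHO cells; Medium: Ham's F12 with 0.5% BSA, HEPES 25 mM, pH 7.4; Schedule: 3 h, 37 °C; Technique: bottom-read fluorescence, 550/595 nm.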
NOD2 RIPK2 PPI = NOD2-RIPK2 binding disruptors in cells, primary screen, fluorescence, CHO cells, BLA complementation. CCF4 ratio. inhibition, % at 4.98 µM. 0.38% of 360,000 active; in the data active = inhibition above about 21%
Lipid droplet = inhibitors of hepatocyte lipid droplet formation, primary screen, imaging, high-throughput imaging, BODIPY stain; AML12 mouse hepatocytes, oleate lipid droplets; inhibition, % at 6.5 µM; 0.4% of 240,000 active;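 active = lipid droplet intensity inhibited by at least 50%, with more than 500 cells counted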
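Assay system: AML12 hepatocytes (mouse); Probe or stimulus: oleic acid at 100 µM to induce lipid droplet formation; Dosing: compound at 6.5 µM only; Schedule: compound with oleate, overnight; Detection: fluorescence imaging, 20x objective, two fields per well; Measure: % inhibition of lipid droplet signal.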
TLR9-MyD88 block = inhibitors of TLR9-MyD88 association in cells, primary screen, cell-based, CHO, BLA complementation, fluorescence; Toll-like receptor 9 (Homo sapiens) + Myeloid differentiation primary response protein …; CCF4 FRET ratio; inhibition, % at 4.98 µM; 0.21% of 340,000 active;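 active = inhibition above the mean over all tested compounds plus 3 SD, cut at about 21% in these data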
Each line names hits and unclear results; the compound was inactive in the other large screens.

COc1ccc(-c2nc(CS(=O)(=O)CC(=O)NCCCc3ccccc3)c(C)o2)cc1	none (no result: TLR4-MyD88 BLA)
COc1cc(/C=C/c2ccc3cccc(O)c3n2)cc(Br)c1OC	SR-BI DiI inh 82.4 (no result: TLR4-MyD88 BLA)
O=C(COC(=O)/C=C/c1cccc(Cl)c1)NCCc1ccc(Cl)cc1Cl	SR-BI DiI-HDL act 83
O=C(CCNS(=O)(=O)c1cccc(C(F)(F)F)c1)NC1CC1	none (no result: TLR4-MyD88 BLA, Lipid droplet)
O=C(NCc1ccccc1)NC(=O)c1ccccc1F	none (no result: TLR4-MyD88 BLA)
CCCCC1C2=C(CC(C)(C)CC2=O)OC2=C1C(=O)CC(C)(C)C2	none
O=C(Nc1ccc(-c2cn3c(n2)SCC3)cc1)c1ccc2c(c1)OCO2	SR-BI DiI inh 82
COc1cc(-c2noc(C)c2/C=C/c2ccc(OC(C)=O)cc2)cc(OC)c1OC	SR-BI DiI inh 74.9 (no result: TLR4-MyD88 BLA, Lipid droplet)
COc1ccc(C(=O)OCC(=O)NC(C)CCc2ccccc2)cc1 (stereo unspecified)	none (no result: TLR4-MyD88 BLA)
CCCS(=O)(=O)Nc1ccc(Nc2c3ccccc3nc3ccccc23)c(OC)c1	SR-BI DiI inh 80.5 (no result: TLR4-MyD88 BLA, Lipid droplet)
COC(=O)CN1C(=O)N/C(=C/c2cc(OC)c(OC)cc2C)C1=O	none
O=C(N/N=C/c1cc(O)ccc1Br)c1cccnc1	SR-BI DiI inh 77 (no result: TLR4-MyD88 BLA, Lipid droplet)
CCCCc1c(O)nc(SCC(=O)c2ccccc2)[nH]c1=O	SR-BI DiI-HDL act 71.3
CC(=O)Cn1c(=O)oc2ccccc21	SR-BI DiI-HDL act 113.5 (no result: TLR4-MyD88 BLA)
CC(=O)c1ccc(N2CCN(C(=O)c3ccc(S(=O)(=O)NCc4ccco4)cc3)CC2)cc1	none (no result: TLR4-MyD88 BLA, Lipid droplet)
CC(=O)c1cccc(Nc2nc(=O)c3cccnc3s2)c1	none
COc1ccc2c(c1)CCc1cc(C(=O)N3CCN(c4ccc(N5CCOCC5)nn4)CC3)sc1-2	SR-BI DiI inh 77
CC(C)(C)c1nnc(N/N=C/c2cc(Br)ccc2O)n(N)c1=O	SR-BI DiI inh 115
CN(Cc1ccco1)S(=O)(=O)c1nnc(NC(=O)c2ccccc2Cl)s1	none (no result: TLR4-MyD88 BLA)
O=C(O)CN(CC(=O)O)CC(=O)O	none (no result: TLR4-MyD88 BLA, Lipid droplet)
CCOc1cc(-c2nc(-c3ccncc3)no2)cc(OCC)c1OCC	none (no result: Lipid droplet)
O=C(c1ccc(S(=O)(=O)NCc2ccco2)cc1)N1CCN(c2ccc(F)cc2)CC1	none (no result: TLR4-MyD88 BLA, Lipid droplet)
Cc1cccn2c(CNC3CCCc4ccccc43)c(C(=O)N3CCCCC3)nc12 (stereo unspecified)	none
COc1ccc(C(=O)NCC(=O)N/N=C/C(C)=C/c2ccco2)cc1OC	SR-BI DiI inh 85
O=C(CC[C@H]1O[C@@H](n2ccc(=O)[nH]c2=O)[C@H](O)[C@@H]1O)N[C@H](Cc1ccccc1)C(=O)NC1CCCCC1	none (no result: SR-BI DiI inh, TLR4-MyD88 BLA, SR-BI DiI-HDL act, Lipid droplet, TLR9-MyD88 block)
CSc1ccc(/C=C/C(=O)NC(=O)c2ccccc2O)cc1	none
CC(=O)Nc1ccc(-c2ccnc3c2CC(C)(C(=O)Nc2cccc(Oc4ccccc4)c2)O3)cc1 (stereo unspecified)	none (no result: SR-BI DiI inh, TLR4-MyD88 BLA, SR-BI DiI-HDL act, Lipid droplet, TLR9-MyD88 block)
CC(OC(=O)c1cc(=O)[nH]c2ccccc12)C(=O)NC1CCCCC1C (stereo unspecified)	none (no result: TLR4-MyD88 BLA, Lipid droplet)
Cc1ccc(C(=O)N/N=C/c2c(O)ccc3ccccc23)cn1	SR-BI DiI inh 92.9 (no result: TLR4-MyD88 BLA)
O=C(O)c1cccc(Cn2c(Cl)c(/C=N/NC(=O)c3ccc(O)cc3)sc2=O)c1	none (no result: SR-BI DiI inh, TLR4-MyD88 BLA, SR-BI DiI-HDL act)
CC(C)(C)c1csc(NC(=O)c2ccc(Cl)s2)n1	none
CCOc1ccc(C(=O)Nc2cccc([N+](=O)[O-])c2)cc1Br	SR-BI DiI inh 72.3
CC1=NN(C(=O)c2ccc(Br)cc2)C(O)(C(F)(F)OC(F)(F)F)C1 (stereo unspecified)	SR-BI DiI inh 78.0 (no result: Lipid droplet)
COc1ccc(-c2nc3n(c(=O)c2C#N)CCS3)cc1	none
COc1ccccc1-c1nnc(SCC(=O)NC2CCCCC2)n1C	none (no result: SR-BI DiI inh, TLR4-MyD88 BLA, SR-BI DiI-HDL act)
CN(C)CCOC1c2ccccc2CCc2ccc3ccccc3c21 (stereo unspecified)	SR-BI DiI-HDL act 436 (no result: TLR4-MyD88 BLA, Lipid droplet)
CCC(C)NCC(=O)Nc1cc(S(=O)(=O)N(CC)c2ccccc2)ccc1Cl (stereo unspecified)	SR-BI DiI inh 72
C/C(=N\N1C(=O)c2ccccc2NC1c1ccccc1)c1ccccc1O (stereo unspecified)	SR-BI DiI inh 85
CCOc1ccc(CCNC(=O)c2cc3sccc3n2C)cc1OCC	Lipid droplet 101
Cc1ccc(NC(=O)c2ccc3ccccc3n2)cc1S(=O)(=O)N1CCOCC1	SR-BI DiI inh 94.5
CCOc1ccc(NCc2nnc(SCC(=O)Nc3nc(-c4ccccc4)cs3)n2-c2ccccc2)cc1	SR-BI DiI inh 74.7
C=CCn1c(C)c(C(C)=O)c(N2CCN(c3ccccc3)CC2)nc1=S	none (no result: Lipid droplet)
Cc1ccc(Cl)cc1-c1cc(C(=O)NCc2ccc(C(F)(F)F)cc2)[nH]n1	none (no result: SR-BI DiI inh, TLR4-MyD88 BLA, SR-BI DiI-HDL act, Lipid droplet, TLR9-MyD88 block)
COc1ccc2sc(-c3ccc(N(C)C)cc3)c(-c3cnc(OC)nc3)c2c1	SR-BI DiI inh 82 (no result: TLR4-MyD88 BLA, Lipid droplet)
CCn1nc(C)c(/C=N/NC(=O)c2ccc3c(c2)c(C)c(C)n3Cc2ccccc2)c1C	SR-BI DiI inh 79
CC(C)[C@H](NC(=O)c1ccccc1)C(=O)OCC(=O)NCc1ccc(F)cc1	none
CC(=O)c1ccc(NC(=O)COC(=O)CCC(=O)c2cccs2)cc1	SR-BI DiI-HDL act 270
COc1ccc(NC(=O)c2cc(-c3ccco3)nc3ccccc23)cc1S(=O)(=O)N1CCOCC1	SR-BI DiI inh 89.1 (no result: TLR4-MyD88 BLA)
COc1ccc2[nH]c(=O)c(C(c3nnnn3C3CCCC3)N(C)C3CCCCC3)cc2c1 (stereo unspecified)	none (no result: Lipid droplet)
Cc1nc(N2CCCCC2)c2c(C)c(C(=O)Nc3ccccc3C(F)(F)F)sc2n1	none
CNC(=O)c1c(NC(=O)c2ccc(N3C(=O)CCC3=O)cc2)sc2c1CCCC2	SR-BI DiI inh 87
CC1N(C)c2cc(NC(=O)c3ccco3)ccc2C1(C)C (stereo unspecified)	SR-BI DiI-HDL act 139 (no result: Lipid droplet)
CC1CCC(C(C)C)C(OC(=O)CSc2nccc(=O)[nH]2)C1 (stereo unspecified)	none (no result: Lipid droplet)
O=C(CNC1CCCCCC1)Nc1ccccc1N1CCCCC1	none (no result: Lipid droplet)
S=C(c1ccccc1)N1CCN(c2ccccc2)CC1	none (no result: TLR4-MyD88 BLA, Lipid droplet)
O=C(Nc1cccc(-c2csc(Nc3ccccc3)n2)c1)c1cc([N+](=O)[O-])cc(C(F)(F)F)c1	SR-BI DiI inh 97 (no result: TLR4-MyD88 BLA)
CCCOC(=O)CSc1nc(N2CCOCC2)c2c(c1C#N)CC(C)(C)OC2	none (no result: TLR4-MyD88 BLA)
O=C(N/N=C\c1c(O)ccc2ccccc12)c1ccc(O)cc1	SR-BI DiI inh 93.9 (no result: TLR4-MyD88 BLA)
CCOc1ccc(CCNC(=O)C2CCN(c3nn4c(=O)cc(C)nc4s3)CC2)cc1OCC	SR-BI DiI inh 72
CCc1nc2ccc(C(=O)NCCCN3CCCC3=O)cn2c1N(C)CCC(C)C	none (no result: SR-BI DiI inh, TLR4-MyD88 BLA, SR-BI DiI-HDL act, Lipid droplet, TLR9-MyD88 block)
